This is an account of results in ChEMBL document CHEMBL1133746 (J Med Chem, 2000).

Assay [1] concerns the target T1, B1 bradykinin receptor (Homo sapiens, UniProt P46663).
T1 sequence (P46663 whole entry): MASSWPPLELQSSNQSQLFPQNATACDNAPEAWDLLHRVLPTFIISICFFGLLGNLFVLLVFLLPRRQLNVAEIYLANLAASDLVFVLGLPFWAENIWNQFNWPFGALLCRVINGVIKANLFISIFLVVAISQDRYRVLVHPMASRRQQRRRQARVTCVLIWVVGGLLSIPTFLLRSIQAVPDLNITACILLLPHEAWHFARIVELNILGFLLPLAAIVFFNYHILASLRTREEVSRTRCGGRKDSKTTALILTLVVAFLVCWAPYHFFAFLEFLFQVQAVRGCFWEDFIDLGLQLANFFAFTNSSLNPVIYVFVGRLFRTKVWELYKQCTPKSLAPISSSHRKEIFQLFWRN
As to the kind of experiment: Ability to bind to human cloned B1 receptor in competition binding experiments with [3H][des-Arg10,Leu9]-Kallidin. The method, boiled down: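 Membranes from stably transfected human embryonic kidney 293 cells expressing the human B1 receptor were used. Cells were scraped into 25 mM TES pH 7.4 with 1 mM 1,10-phenanthroline, 140 µg/mL bacitracin and 0.1% BSA, and membranes were spun at 40000g for 15 min. Incubation was with 1 nM [3H][des-Arg10,Leu9]-kallidin for 60 min. Nonspecific binding was taken with 10 µM [des-Arg10,Leu9]-kallidin. Bound label was collected by filtration on PEI-soaked GF/B filters and counted by scintillation.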

The species entered for assay [2] is Homo sapiens. As to the kind of experiment: Inhibition of contraction of human umbilical vein (HUV) induced by different concentrations of bradykinin was determined. It counts as functional. The note with it: for Kb: read-out: pA2 (converted). In outline: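 Human umbilical vein rings (3–4 mm) were mounted in Krebs organ baths at 37 °C with 95% O2/5% CO2. Captopril (10 µM), DL-thiorphan (1 µM), mepyramine (1 µM), atropine (1 µM), indomethacin (3 µM), NG-nitro-L-arginine (30 µM) and nifedipine (0.1 µM) were added. […] Means are of at least 3 experiments.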

Assay [3] addresses T2, B2 bradykinin receptor (Homo sapiens, UniProt P30411).
T2 sequence (P30411 whole entry): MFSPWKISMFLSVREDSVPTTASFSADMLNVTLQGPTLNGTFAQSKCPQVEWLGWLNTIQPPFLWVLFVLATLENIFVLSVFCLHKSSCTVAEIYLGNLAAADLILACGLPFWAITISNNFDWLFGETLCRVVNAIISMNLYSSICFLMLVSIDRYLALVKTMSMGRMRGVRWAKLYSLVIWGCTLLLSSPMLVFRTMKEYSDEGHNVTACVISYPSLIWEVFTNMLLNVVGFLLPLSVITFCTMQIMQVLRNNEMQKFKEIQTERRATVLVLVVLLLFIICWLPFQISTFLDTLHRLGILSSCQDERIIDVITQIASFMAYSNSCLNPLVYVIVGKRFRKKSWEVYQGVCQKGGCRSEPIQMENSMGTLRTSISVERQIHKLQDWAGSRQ
The experiment in a line: Ability to bind to human cloned B2 receptor in competition binding experiments with [3H]- bradykinin. The method, boiled down: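 Membranes were prepared from stably transfected CHO cells expressing the human B2 receptor. Cells were scraped into 20 mM TES pH 6.8 with 1 mM 1,10-phenanthroline, 140 µg/mL bacitracin and 0.1% BSA, and membranes were spun at 40000g for 15 min. Bound label was filtered on PEI-soaked GF/B filters, washed with ice-cold buffer and counted.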

The species named for assay [4] is Homo sapiens. As to the kind of experiment: Ability to inhibit contraction of human umbilical vein (HUV) induced by [des-Arg10]-Kallidin was determined. In kind it is functional. The note with it: read-out: pA2 (converted). In outline: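 Human umbilical vein rings (3–4 mm) were kept overnight at 37 °C in Krebs with penicillin/streptomycin under 95% O2/5% CO2 to induce B1. They were then set in organ baths at 37 °C with captopril, thiorphan, mepyramine, atropine, indomethacin, NG-nitro-L-arginine and nifedipine added. [des-Arg10]-kallidin concentration-response curves were run 30 min later, with antagonist or vehicle added 15 min before. Means are of at least 3 experiments.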

*1 amine or outer side, *2 acyl side, *3 side chain or, on linkers, in order; H or OH if unused. Where a SMILES comes first, the peptide text is derived from it. [ ]: non-standard residue; d: D form. The star is where a group is joined. X2 = O=C(O)CN1C(=O)[C@H](N*)CSc2ccccc21; X1 = O=C([C@@H]1CC(O)CN1[*:1])[*:2]; Igl = N[C@H](C(=O)O)C1Cc2ccccc2C1; Hyp = O=C(O)[C@@H]1C[C@@H](O)CN1; 2Thi = N[C@@H](Cc1cccs1)C(=O)O Some results are limits rather than exact numbers.

As usually defined, the Ki is a dissociation constant, usually derived from enzyme kinetics or from competition with a known ligand. A low value points to a stronger hold on the target. For the compound `NC(N)=NCCC[C@@H](N)C(=O)N[C@@H](CCCN=C(N)N)C(=O)N1CCC[C@H]1C(=O)N1CC(O)C[C@H]1C(=O)NCC(=O)N[C@H](C(=O)N[C@@H](CO)C(=O)N[C@@H]1CSc2ccccc2N(CC(=O)O)C1=O)C1Cc2ccccc2C1` (some centres undefined), the figures for the Ki in assay [1] and in assay [3] were 5.6 nM and 325 nM, respectively. In assay [2], the Kb is over 10000 nM.
As for `CC(C)C[C@H](NC(=O)[C@@H]1CCCN1C(=O)[C@H](CO)NC(=O)[C@H](Cc1ccccc1)NC(=O)CNC(=O)[C@@H]1CCCN1C(=O)[C@@H]1CCCN1C(=O)[C@H](CCCN=C(N)N)NC(=O)[C@@H](N)CCCCN)C(=O)O`, the values for the Kb in assay [4] and in assay [2] were 12.6 nM and over 10000 nM, respectively. Besides, the Ki in assay [3] was over 1000 nM.
`NC(N)=NCCC[C@@H](N)C(=O)N[C@@H](CCCN=C(N)N)C(=O)N1CCC[C@H]1C(=O)N1C[C@H](O)C[C@H]1C(=O)NCC(=O)N[C@@H](Cc1cccs1)C(=O)N[C@@H](CO)C(=O)N1Cc2ccccc2C[C@@H]1C(=O)N1[C@H](C(=O)O)C[C@@H]2CCCC[C@@H]21` displayed an inhibitory constant (Ki) in assay [1] of 24 nM. Moreover, the Kb in assay [4] was 31.6 nM; in assay [2], over 10000 nM.
As to `NC(N)=NCCC[C@@H](N)C(=O)N[C@@H](CCCN=C(N)N)C(=O)N1CCC[C@H]1C(=O)N1C[C@H](O)C[C@H]1C(=O)NCC(=O)N[C@@H](Cc1cccs1)C(=O)N[C@@H](CO)C(=O)N1Cc2ccccc2C[C@@H]1C(=O)N1[C@H](C(=O)N[C@@H](CCCN=C(N)N)C(=O)O)C[C@@H]2CCCC[C@@H]21`, the inhibition constant (Ki) in assay [1] was over 1000 nM. Also, in assay [4], the Kb was over 10000 nM.
For the compound `N=C(N)NCCC[C@@H](N)C(=O)N[C@@H](CCCNC(=N)N)C(=O)N1CCC[C@H]1C(=O)N1CC(O)C[C@H]1C(=O)NCC(=O)N[C@@H](Cc1cccs1)C(=O)N[C@@H](CO)C(=O)N[C@@H]1CSc2ccccc2N(CC(=O)O)C1=O` (some centres undefined), the inhibitory constant (Ki) came to 83 nM in assay [1] and 4.4 nM in assay [3].
Turning to `CC(C)C[C@H](NC(=O)[C@@H]1CCCN1C(=O)[C@H](CO)NC(=O)[C@H](Cc1ccccc1)NC(=O)CNC(=O)[C@@H]1CCCN1C(=O)[C@@H]1CCCN1C(=O)[C@@H](N)CCCN=C(N)N)C(=O)O`, the Kb in assay [4] is 398 nM; in assay [2], over 10000 nM. In addition, the inhibition constant Ki in assay [3] is over 1000 nM.
Regarding `NCCCC[C@H](NC(=O)[C@@H](N)CCCCN)C(=O)N[C@@H](CCCN=C(N)N)C(=O)N1CCC[C@H]1C(=O)N1CC(O)C[C@H]1C(=O)NCC(=O)N[C@H](C(=O)N[C@@H](CO)C(=O)N[C@@H]1CSc2ccccc2N(CC(=O)O)C1=O)C1Cc2ccccc2C1` (some centres undefined) (H-KKRP[X1]G[Igl]S-X2), the inhibition constant (Ki) in assay [1] amounted to 0.035 nM; in assay [3], 62 nM. The Kb in assay [4] is 3.16 nM; in assay [2] it was 3160 nM.
Consider `NCCCC[C@H](N)C(=O)N[C@@H](CCCN=C(N)N)C(=O)N1CCC[C@H]1C(=O)N1C[C@H](O)C[C@H]1C(=O)NCC(=O)N[C@H](C(=O)N[C@@H](CO)C(=O)N[C@@H]1CSc2ccccc2N(CC(=O)O)C1=O)C1Cc2ccccc2C1` (H-KRP[Hyp]G[Igl]S-X2), for which the inhibitory constant (Ki) turned out to be 0.023 nM in assay [1] and 9.2 nM in assay [3]. For the same compound, the values for the Kb in assay [4] and in assay [2] were 10 nM and over 10000 nM, respectively.
As to `NCCCC[C@H](N)C(=O)N[C@@H](CCCN=C(N)N)C(=O)N1CCC[C@H]1C(=O)N1CC(O)C[C@H]1C(=O)NCC(=O)N[C@@H](Cc1cccs1)C(=O)N[C@@H](CO)C(=O)N[C@@H]1CSc2ccccc2N(CC(=O)O)C1=O` (some centres undefined) (H-KRP[X1]G[2Thi]S-X2) [listing 1 of 2 here], the inhibitory constant (Ki) in assay [1] stood at 0.22 nM; in assay [3], 0.4 nM. Also, the Kb in assay [4] was 39.8 nM.
The compound `NCCCC[C@H](N)C(=O)N[C@@H](CCCN=C(N)N)C(=O)N1CCC[C@H]1C(=O)N1CC(O)C[C@H]1C(=O)NCC(=O)N[C@@H](Cc1cccs1)C(=O)N[C@@H](CO)C(=O)N[C@@H]1CSc2ccccc2N(CC(=O)O)C1=O` (some centres undefined) (H-KRP[X1]G[2Thi]S-X2) [listing 2 of 2 here] returned a pKp in assay [2] of 4.8.
As to H-RPPGFSPFR-OH [BRADYKININ], the pD2 in assay [2] worked out at 7.9.
